Experimental data from PubChem BioAssay AID623990 (Broad Institute, 2012).
Active and inactive are the calls of the source.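 Rule for the calls: active = falling cell signal with fitted IC50 no higher than a set limit, twice the top tested dose; inconclusive = flat fit with toxicity between 30 and 70%, or poor fit; inactive = the rest.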

Test system: HeLa viability, CellTiter-Glo ATP luminescence
Experiment: HeLa cell cytotoxicity, dose response, cytotoxicity control for pyoverdine/PvdQ inhibitor project, CellTiter-Glo luminescence, dry powder, set 2 (AID 623990)
Settings: not given
In short: (§1)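 Assay system: HeLa cells | Input: 2,500 cells/well | Medium: Phenol red-free DMEM, 10% FBS | Compound: 3-fold dose series | Incubation: Cells settled 24 h at 37 °C, then compound exposure 48 h | Signal: CellTiter-Glo luciferase luminescence (0.5X reagent), reporting intracellular ATP | Read-out basis: Cell viability from luminescent signal, signal drop indicating toxicity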
In the case of `COCCC(C#N)c1ccc(Cl)cc1` (stereo unspecified), the IC50 is reported as 62.2 µM. For `CCCCC(c1ccc(Cl)cc1)c1nn[nH]n1` (stereo unspecified), the IC50 was > 240 µM (inactive). With `N#CC(c1cccc(C(F)(F)F)n1)c1ccc(Cl)cc1F` (stereo unspecified) the IC50 was > 240 µM (inactive). In the case of `CN(C)CCCC(C#N)c1ccc(F)cc1` (stereo unspecified), the IC50 is reported as > 240 µM (inactive). For `N#CC(c1ccc(Cl)cc1)c1ncccc1Cl` (stereo unspecified), the IC50 was > 240 µM (inactive). Compound `N#CC(c1cccc(Cl)n1)c1ccc(Cl)cc1F` (stereo unspecified) has an IC50 of 111 µM.

Test system: not listed separately
Experiment: as above
Settings: HeLa viability, CellTiter-Glo ATP luminescence; at 120 µM (top of the series)
In short: as §1
With `CCCCC(C#N)c1ccc(Cl)cn1` (stereo unspecified) the activity change, negative = toxicity was 27.3% (inactive). In the case of `N#CC1c2ccc(Cl)cc2CCc2cccnc21` (stereo unspecified), the activity change, negative = toxicity is reported as 2.14% (inactive). In the case of `COCCOCCC(C#N)c1ccc(Cl)cc1` (stereo unspecified), the activity change, negative = toxicity is reported as -0.038% (inactive). For `COCCNC(C#N)c1ccc(Cl)cc1` (stereo unspecified), the activity change, negative = toxicity was 4.87% (inactive). For `COCCOCCC(C#N)c1ccc(F)cc1` (stereo unspecified), the activity change, negative = toxicity was 3.67% (inactive). In the case of `COCCC(C#N)c1ccc(F)cc1` (stereo unspecified), the activity change, negative = toxicity is reported as 6.44% (inactive). In the case of `CCCCC(C#N)c1ccccn1` (stereo unspecified), the activity change, negative = toxicity is reported as 2.12% (inactive). For `N#CC(c1ccc(F)cc1)c1cccc(Cl)n1` (stereo unspecified), the activity change, negative = toxicity was -3.39% (inactive). For `N#Cc1cccc(C(C#N)c2ccc(F)cc2)n1` (stereo unspecified), the activity change, negative = toxicity was 4.63% (inactive). For `N#CC(c1ccc(Cl)cc1)c1ccccn1` (stereo unspecified), the activity change, negative = toxicity was 5.57% (inactive). For `N#CC(c1ccc(F)cc1)c1cccc(C(F)(F)F)n1` (stereo unspecified), the activity change, negative = toxicity was 13.5% (inactive). With `Clc1ccc(C(c2cccc(Cl)n2)c2nn[nH]n2)cc1` (stereo unspecified) the activity change, negative = toxicity was 8.71% (inactive). With `N#CC(c1ccc(C(F)(F)F)c(Cl)n1)c1ccccc1OC(F)(F)F` (stereo unspecified) the activity change, negative = toxicity was 5.17% (inactive). In the case of `N#CC(c1ccc(Cl)cc1)c1cccc(Cl)n1` (stereo unspecified), the activity change, negative = toxicity is reported as 12.2% (inactive). For `N#CC(c1ccc(Cl)cc1)c1cccc(C(F)(F)F)n1` (stereo unspecified), the activity change, negative = toxicity was 10.3% (inactive). With `CCCCC(C#N)c1ccc(F)cn1` (stereo unspecified) the activity change, negative = toxicity was 7.3% (inactive). For `N#CC(c1ccc(Cl)cc1)N1CCCC1` (stereo unspecified), the activity change, negative = toxicity was 30.4% (inactive). For `CCCCC(C#N)c1ccc(Cl)cc1` (stereo unspecified), the activity change, negative = toxicity was 13.5% (inactive). For `CN(C)CCCC(C#N)c1ccc(Cl)cc1` (stereo unspecified), the activity change, negative = toxicity was 23.3% (inactive). For `CCCCC(C#N)c1ccc(F)cc1` (stereo unspecified), the activity change, negative = toxicity was 5.81% (inactive).
